Source: publication PMC6044135 (Indian Journal of Pharmacology, 2018)

Columns and labels:
[1] = system: rats with type 2 diabetes; settings: cited from earlier work
[2] = Pharmacokinetics of serum Cr after oral gavage; format: in vivo, Sprague-Dawley rat; settings: for serum concentration of Cr: at 1.5 h
How it was run: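 SD rats (180 ± 10 g, male and female, 10/group) received 20 μg Cr/kg bw either by gavage after a 12 h fast or via the caudal vein. Blood was drawn retro-orbitally into heparinized tubes at 0–72 h, over 21 time points. Serum (10,000 g, 10 min, 4°C) was wet-digested, 0.1 mL in nitric/perchloric acid (1:4, v/v), and Cr read by simultaneous ICP-OES. Compartment model chosen by AIC and F-test.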

[3] = Faeces distribution of Cr; format: in vivo, Sprague-Dawley rat; settings: oral gavage, 20 μg Cr/kg bw; for feces concentration of Cr: at 5 h
[4] = cited from earlier work
[5] = cited from earlier work; remark: listed apart in the source
diabetic mice = settings: cited from earlier work
[6] = Tissue distribution of Cr; format: in vivo, Sprague-Dawley rat; settings: oral gavage; for level of Cr in brain / level of Cr in heart / level of Cr in kidney / level of Cr in liver / level of Cr in lung / level of Cr in spleen: at 12 h
How it was run: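 Male and female SD rats were dosed by oral gavage and killed under anhydrous diethyl ether anaesthesia at 0.25–48 h postdose. Heart, liver, spleen, lung, kidneys and brain were collected, wet-digested as for serum, and Cr measured by simultaneous ICP-OES. Results given per g tissue.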

[7] = cited from earlier work; remark: listed apart in the source
Bioavailability analysis = format: in vivo, Sprague-Dawley rat; settings: for absolute bioavailability (FAB): AUCig × 100%/AUCiv; for relative bioavailability (FRB): oral, AUC chromium malate × 100%/AUC chromium picolinate
How it was run: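 AUCs came from compartment-model fits of serum Cr–time data in SD rats of each sex. Dosing was 20 μg Cr/kg bw by oral gavage or caudal-vein injection. Relative bioavailability = AUC of test compound ×100%/AUC of chromium picolinate, both oral. Absolute bioavailability = AUC intragastric ×100%/AUC IV.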

[8] = may be caused by the ligand (picolinate); cited from earlier work
[9] = cited from earlier work; remark: listed apart in the source
[10] = intraperitoneal administration, ref 32 (Kirman et al.); cited from earlier work

SMILES: O=C(O)CC(O)C(=O)O.O=C(O)CC(O)C(=O)O.O=C(O)CC(O)C(=O)O.[Cr].[Cr] (stereo not drawn) [Chromium malate, chromium malate]
- FBG level and insulin resistance [1]: could improve FBG level and insulin resistance
- Tmax of serum concentration of Cr ([2]; 20 μg Cr/kg bw, sex not split): 1.5 h
- serum concentration of Cr ([2]; female rats, 20 μg Cr/kg bw): 4760 ± 550 ng/mL
- serum concentration of Cr ([2]; male rats, 20 μg Cr/kg bw): 4630 ± 370 ng/mL
- AUC0→∞ compared with chromium picolinate ([2]; male rats, P ≤ 0.05): higher
- MRT compared with chromium picolinate group ([2]; rats of the same sex, P < 0.05): significantly higher
- feces concentration of Cr ([3]; female rats): 0.47 ± 0.04 µg/g
- feces concentration of Cr ([3]; male rats): 0.50 ± 0.06 µg/g
- feces concentration of Cr in comparison with chromium picolinate group ([3]; same gender rats): no notable change
- 90-day repeated dose oral toxicity and reproductive toxicity [4]: no remarkable influence
- toxicity in the acute toxicity study and subacute toxicity study [5]: nontoxic
- blood glucose level (diabetic mice): could improve blood glucose level
- level of Cr in brain ([6]; female rats): 0.6 µg/g
- level of Cr in heart ([6]; female rats): 0.50 µg/g
- level of Cr in kidney ([6]; female rats): 0.78 µg/g
- level of Cr in liver ([6]; female rats): 0.60 µg/g
- level of Cr in lung ([6]; female rats): 0.49 µg/g
- level of Cr in spleen ([6]; female rats): 0.40 µg/g
- tissue distribution of Cr in comparison with control (male and female) groups ([6]; male and female rats): no notable change
- level of Cr in brain ([6]; male rats): 0.67 µg/g
- level of Cr in heart ([6]; male rats): 0.52 µg/g
- level of Cr in kidney ([6]; male rats): 0.84 µg/g
- level of Cr in liver ([6]; male rats): 0.61 µg/g
- level of Cr in lung ([6]; male rats): 0.52 µg/g
- level of Cr in spleen ([6]; male rats): 0.40 µg/g
- oxidative DNA damage [7]: no oxidative DNA damage
- absolute bioavailability (FAB) (Bioavailability analysis; female rats): 113.28% ± 1.72%
- relative bioavailability (FRB) (Bioavailability analysis; female rats): 105.28% ± 1.62%
- absolute bioavailability (FAB) (Bioavailability analysis; male rats): 111.80% ± 1.81%
- relative bioavailability (FRB) (Bioavailability analysis; male rats): 115.73% ± 2.03%

SMILES: O=C([O-])c1ccccn1.O=C([O-])c1ccccn1.O=C([O-])c1ccccn1.[Cr+3] [Chromium picolinate, chromium picolinate]
- genotoxicity, cytotoxicity, and tumorigenesis [8]: had shown the genotoxicity, cytotoxicity, and tumorigenesis

SMILES: O=C([O-])c1cccnc1.O=C([O-])c1cccnc1.O=C([O-])c1cccnc1.[Cr+3] [chromium nicotinate]
- solubility [9]: poor solubility

SMILES: [Cl][Cr]([Cl])[Cl] [chromium trichloride]
- order of chromium level in mouse organs [10]: liver > kidney > pancreas > spleen > testes > lungs > heart > brain
